# No end group written: not given here.
# What was measured:
# [1] = tested on: endothelial and tumor cells; test: Cell migration/invasion assays, endothelial and tumor cells; type: cell-based, human; settings: SCNH2 10 pM, APL-13 10 nM, SM inhibitors 10 μM, n = 3
# Procedure, shortened: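 Chemotaxis plates: agonist peptides and 10 μM small-molecule inhibitors or 100 μg/ml immune IgG in FBS-free medium in the lower wells; 8000-10,000 cells/well (e.g. HUVEC) in FBS-free medium on the upper membrane, uncoated for migration or rat-tail collagen I-coated for invasion. Incubated 5-24 h at 37 °C/5% CO2/100% humidity. Membranes methanol-fixed, stained with 0.5% crystal violet, upper cells removed, underside cells photographed and counted.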
# [2] = tested on: PI3K/Akt in HMEC-1 cells; test: Western blot, peptide-induced PI3K/Akt phosphorylation in HMEC-1; type: cell-based, human
# [3] = tested on: PI3K/Akt in MCF-7 cells; test: Western blot, peptide-induced PI3K/Akt phosphorylation in MCF-7; type: cell-based, human
# [4] = tested on: p44/42 MAPK in HMEC-1 cells
# [5] = tested on: p44/42 MAPK signaling pathway in MCF-7 cells
# [6] = tested on: P-p44/42 MAPK in NMuMG cells; test: Western blot, phosphorylation of p44/42 MAPK in NMuMG; type: cell-based, murine; settings: maximum of dose response
# [7] = tested on: SCNH2 receptor in enriched MB435 cells; test: FACS binding inhibition assay with bSCNH2/SA488, enriched MB435; design: species or system human; settings: enriched MB435, 50 μM peptide, 5 μM bSCNH2 + 10 μg/ml SA488, FACS
# [8] = tested on: CAM of 10-day-old shell-less embryos; test: Chorioallantoic membrane in chick embryo; type: in vivo; settings: 66 hours
# [9] = tested on: HUVEC cells; test: Cell migration assay, HUVEC; type: cell-based, human; settings: for peptide response hierarchy in molar potency for mediating cell movement: HUVEC migration
# Procedure, shortened: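 Transwell-type chemotaxis plate with uncoated membrane. Test peptides and VEGF-A, at a range of concentrations, in FBS-free medium in bottom wells; 8000–10,000 HUVEC/well in FBS-free medium on top. Incubated 5–24 h at 37°C/5% CO2/100% humidity. Membranes methanol-fixed 5 min and stained with 0.5% crystal violet; upper cells removed. Bottom adherent cells photographed and counted.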
# [10] = tested on: PI3K/Akt and p44/42 MAPK signaling pathways; test: CTX/PTX sensitivity assay; type: cell-based
# [11] = tested on: rat aortic rings; test: Rat aortic ring assay; type: cell-based; settings: 6 days, p < 0.05
# [12] = tested on: P-PI3K/Akt in NMuMG cells; test: Western blot, phosphorylation of PI3K/Akt in NMuMG; type: cell-based, murine; settings: maximum of dose response
molecule,measurement,setting,value
c1cc(CN2CCCNCCNCCCNCC2)ccc1CN1CCCNCCNCCCNCC1 [AMD3100],suppression of SCNH2 and APL-13 induced cell migration and invasion,[1],effectively suppressed
O=c1cc(N2CCOCC2)oc2c(-c3ccccc3)cccc12 [LY294002],inhibition of APL-13 induced phosphorylation of PI3K/Akt,[2],98%
same,inhibition of SCNH2 induced phosphorylation of PI3K/Akt,[2],96%
same,block of APL-13 induced phosphorylation of PI3K/Akt,[3],75%
same,block of SCNH2 induced phosphorylation of PI3K/Akt,[3],93%
same,suppression of SCNH2 and APL-13 induced cell migration and invasion,[1],effectively suppressed
CC(C)(C)Cn1c(N)nc2ccc(-c3[nH]c(C(C)(C)C)nc3-c3ccc(F)cc3)nc21 [LY2228820],suppression of SCNH2 and APL-13 induced cell migration and invasion,[1],effectively suppressed
N#CC(=C(/N)Sc1ccccc1N)/C(C#N)=C(/N)Sc1ccccc1N [U0126],suppression of APL-13 induced phosphorylation of p44/42 MAPK,[4],95%
same,suppression of SCNH2 induced phosphorylation of p44/42 MAPK,[4],98%
same,suppression of APL-13 induced phosphorylation of p44/42 MAPK,[5],97%
same,suppression of SCNH2 induced phosphorylation of p44/42 MAPK,[5],97%
same,suppression of SCNH2 and APL-13 induced cell migration and invasion,[1],effectively suppressed
Apelin-13 [APL-13],maximum P-p44/42 MAPK compared to the control,[6],5 folds
same,block of the binding of bSCNH2,[7],ineffective
same,neovascularization at all of the tested concentrations,"[8]; angiogenic index, p < 0.005",dramatically induced neovascularization
same,concentration inducing the maximum neovascularization,"[8]; p < 0.005, no statistical difference to VEGF-A at 1 nM",100 nM
same,peptide response hierarchy in molar potency for mediating cell movement,[9],SCNH2 > VEGF-A > APL-13
same,maximal stimulating concentration,"[9]; cell migration, dose-response on HUVEC",10 nM
same,effect of CTX on peptide signaling (kinase activation),"[10]; CTX treatment, Western blot",indifferent
same,effect of PTX on peptide signaling (kinase activation),"[10]; PTX pretreatment overnight, 100 pM peptide 10 min",sensitive
same,concentration inducing maximal vessel sprouting,[11],10 nM
same,maximum P-PI3K/Akt compared to the control,[12],8 folds
adrenomedullin [AM],block of the binding of bSCNH2,[7],ineffective
arginine vasopressin [AVP],block of the binding of bSCNH2,[7],ineffective
"gastrin-releasing peptide (VPLPAGGGTVLTKMYPRGNHWAVGHLM-NH2; UniProt P07492 24-50, looked up) [GRP]",block of the binding of bSCNH2,[7],ineffective
luteinizing hormone-releasing hormone [LHRH],block of the binding of bSCNH2,[7],ineffective
oxytocin [OXT],block of the binding of bSCNH2,[7],ineffective
vascular endothelial growth factor A [VEGF-A],peptide response hierarchy in molar potency for mediating cell movement,[9],SCNH2 > VEGF-A > APL-13
